Rows were chosen to be rich in hits. Some 2.3% of all compounds tested hit in one or more screens of this group.
OXTR potentiate – potentiates the human oxytocin receptor response; P30559; CHO-OTR cells, Fluo-8 calcium fluorescence, potentiator mode; 0% = oxytocin EC15, 100% = EC100; activation, % at 3 µM; 320,000 tested, 0.061% active;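 active = activation above that plate's cutoff, the mean activation of tested compounds plus 3 SD, cut at about 6.6% in these data, passing the limit was not always enough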;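 note: 100% uses oxytocin at 75 nM as the full agonist control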
Target sequence (P30559 whole entry, looked up): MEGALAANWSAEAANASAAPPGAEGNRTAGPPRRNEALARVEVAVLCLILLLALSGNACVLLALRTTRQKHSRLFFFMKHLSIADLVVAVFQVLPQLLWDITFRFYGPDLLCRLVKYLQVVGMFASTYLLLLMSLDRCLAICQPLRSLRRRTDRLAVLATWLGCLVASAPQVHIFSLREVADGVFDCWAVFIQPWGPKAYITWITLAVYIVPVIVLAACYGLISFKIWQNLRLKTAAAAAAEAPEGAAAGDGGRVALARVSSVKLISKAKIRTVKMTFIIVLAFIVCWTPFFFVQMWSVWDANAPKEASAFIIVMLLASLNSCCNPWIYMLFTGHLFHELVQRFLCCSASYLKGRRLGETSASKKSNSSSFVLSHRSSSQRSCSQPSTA
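Replication – single well per compound, singlicate · Assay system – CHO cell line stably expressing human OTR · Timing – 6 min pre-incubation, 100 s read · Measure – normalized max/min fluorescence ratio, % activation · Doses – 3.0 µM, one dose · Detection – Fluo-8 calcium dye fluorescence · Probe or stimulus – oxytocin near EC15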
TAAR1 antag – antagonists of human TAAR1 | Q96RJ0 | CHO RD-HGA16 TAAR1, Fluo-8 calcium fluorescence, antagonist | inhibition, % at 3 µM | 360,000 tested, 1.5% active;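 active = inhibition above a per-plate cutoff, the mean inhibition of test compounds on that plate plus 3 SD, cut at about 49% in these data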;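 note: 0% = DMSO plus EC80 beta-PEA response and 100% = DMSO alone without agonist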
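Test system – hTAAR1-expressing CHO RD-HGA16 cells, Gα16-coupled · Also added – β-PEA at EC80 concentration, post-compound challenge · Compound – 3 µM, single point · Incubation – dye loading 75 min at 37 °C, then 30 min room temperature · Measured by – Fluo-8 intracellular calcium dye fluorescence, real-time kinetic reads · Benchmarks – vehicle and agonist controls · Replicates – singlicate, one well per test compound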
TAAR1 agonist – human TAAR1 agonism; CHO RD-HGA16 TAAR1, Fluo-8 calcium fluorescence; vehicle wells 0%, saturating PEA agonist 100%; activation, % at 3 µM; 360,000 tested, 0.99% active;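 active = activation above the mean activation of all test compounds in the run plus 3 SD, cut at about 38% in these data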
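Test system: RD-HGA16 (CHO) cells co-expressing Gα16 and hTAAR1 / Benchmarks: DMSO vehicle as 0%, PEA at EC100 as 100% / Repeats: no replicates (n 1) / Measure: % activation from peak over basal fluorescence ratio, DMSO-to-PEA scaled / Timing: 17-24 h plating, Fluo-8 75 min 37 °C, 30 min RT / Technique: kinetic Fluo-8 calcium fluorescence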
OXTR agonist – activates the human oxytocin receptor; P30559; CHO-OTR cells, Fluo-8 calcium fluorescence; normalized: DMSO 0%, oxytocin 100%; activation, % at 3 µM; 320,000 tested, 0.32% active; AID 2435;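 active = activation above the mean of all tested compounds plus 3 SD, cutoff set per screening run, cut at about 20% in these data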;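 note: peak over basal fluorescence ratio from a 100 s FLIPR kinetic read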
V1aR counter – V1a receptor agonism, counter-screen for OXTR agonists. P37288. CHO-V1R cells, Fluo-8 calcium fluorescence, agonist mode; 0% DMSO, 100% 3 nM vasopressin. activation, % at 3 µM. 320,000 tested, 0.25% active. AID 2797;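 active = activation above the mean activation of all tested compounds plus 3 SD, per screening run, cut at about 20% in these data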;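 note: signal is peak over basal fluorescence ratio across a 100 second FLIPR read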
Target sequence (P37288 whole entry, looked up): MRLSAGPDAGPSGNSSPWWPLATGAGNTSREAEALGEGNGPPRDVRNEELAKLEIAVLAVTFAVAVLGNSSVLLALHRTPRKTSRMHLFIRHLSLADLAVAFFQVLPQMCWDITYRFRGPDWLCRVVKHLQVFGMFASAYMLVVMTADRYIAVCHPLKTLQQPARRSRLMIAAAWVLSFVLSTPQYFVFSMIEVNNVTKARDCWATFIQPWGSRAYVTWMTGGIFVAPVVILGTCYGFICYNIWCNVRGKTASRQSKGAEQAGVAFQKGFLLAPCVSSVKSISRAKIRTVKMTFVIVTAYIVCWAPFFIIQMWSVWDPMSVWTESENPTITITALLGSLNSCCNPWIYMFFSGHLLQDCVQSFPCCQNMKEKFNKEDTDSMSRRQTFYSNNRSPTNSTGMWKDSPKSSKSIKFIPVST
nonsel antag count – nonselective antagonism, TAAR1 counter-screen; 2,400 tested, 77% active; counterscreen cell line, calcium fluorescence, antagonist mode; AID 651780; inhibition, % at 3 µM; shares compounds with TAAR1 antag; in the data active = inhibition above about 22%;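 note: CHO-Ga16 host cells stimulated with ATP at an EC80 level; 0% = agonist EC80 plus vehicle and 100% = vehicle without agonist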
TAAR1 antag conf – confirmation of human TAAR1 antagonists; shares compounds with TAAR1 antag; TAAR1-expressing cells, fluorescence antagonist read-out; inhibition, % at 3 µM; 2,400 tested, 40% active; AID 651785; in the data active = inhibition above about 49%;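 note: CHO-Ga16 host cells challenged with agonist PEA near its EC80; 0% = agonist at EC80 plus vehicle and 100% = vehicle with no agonist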
Ga16 ag counter – nonselective Ga16 agonist in TAAR1 antagonist counter-screen. activation, % at 3 µM. Ga16-expressing cells, calcium fluorescence, agonist counterscreen. AID 651953. shares compounds with TAAR1 antag. 2,400 tested, 18% active; in the data active = activation above about 12%;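 note: 0% = vehicle wells and 100% = saturating stimulus response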
TAAR1 ag counter – counter-screen for human TAAR1 antagonists: TAAR1 agonists. hTAAR1 cell line, fluorescence activation, agonist mode. 2,400 tested, 2% active. shares compounds with TAAR1 antag. AID 651955. activation, % at 3 µM; in the data active = activation above about 37%;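 note: CHO cells stably expressing TAAR1 with calcium dye readout; 0% = DMSO vehicle and 100% = full agonist response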
Numbers without * were called inactive; . = no result shown.

SMILES | OXTR potentiate | TAAR1 antag | TAAR1 agonist | OXTR agonist | V1aR counter | nonsel antag count | TAAR1 antag conf | Ga16 ag counter | TAAR1 ag counter
O=[N+]([O-])c1cccnc1SCc1c(F)cccc1Cl | -7.7 | 52.4* | 10.4 | -3.2 | -0.7 | 15.6 | 27.1 | 3.3 | 8.6
C[C@H]1CN([C@@H](C)CO)C(=O)CCCn2nncc2CO[C@@H]1CN(C)S(=O)(=O)c1cccs1 | . | 2.0 | 1.5 | . | . | . | . | . | .
CC(C)[C@H](NC(=O)c1ccc(Cl)cc1Cl)C(=O)N1CCC[C@H]1C(=O)NCc1ccccc1 | . | -3.9 | -1.0 | . | . | . | . | . | .
Cc1ccc(C(=O)O)cc1NC(=O)CN1C(=O)C2C3c4ccccc4C(Br)(c4ccccc43)C2C1=O (centres undefined) | -7.2 | -10.2 | 3.7 | 0.0 | -0.2 | . | . | . | .
NC(=O)c1cccc(Nc2nc(C(N)CCc3ccccc3)cs2)n1 (centres undefined) | . | 1.8 | 3.4 | . | . | . | . | . | .
CN(C)c1ccc(C(C(=O)NC2CCCCC2)N(Cc2ccco2)C(=O)c2snc(C(N)=O)c2N)cc1 (centres undefined) | -11.6 | 58.3* | 14.9 | 5.2 | 2.5 | 31.2* | 53.0* | 7.7 | 12.1
COc1ccc(-c2c(C#N)c(N)nc3c2CCc2ccccc2-3)cc1OC | -1.3 | 60.1* | 22.6 | 3.3 | 3.3 | 31.3* | 51.7* | 9.2 | 24.2
COc1ccc(/C=N/NC(=O)c2cc3c(ccc4ccccc43)o2)cc1OC | . | 53.0* | 6.5 | . | . | 27.9* | 35.8 | 7.4 | 3.3
COC(=O)[C@]12C[C@H](CC(=O)N3CCCCC3)C(=O)N(Cc3ccc4c(c3)OCO4)C1=C[C@H](COCc1ccccc1)O[C@@H]2C | . | -13.2 | -0.5 | . | . | . | . | . | .
O=Nc1c(-c2c(O)[nH]c3cc(Br)ccc23)[nH]c2ccccc12 | -12.7 | 50.2* | -3.0 | -2.4 | -2.1 | 20.9 | 33.1 | -1.4 | -4.5
C#CCN1C(=O)[C@]2(OCCC=C[C@H]2C)c2ccccc21 | . | 2.9 | -0.2 | . | . | . | . | . | .
C=CC[C@@H](CC(=O)N(CCO)Cc1ccccc1)C(=O)N[C@@H](COC(=O)[C@@H](CC=C)Cc1ccc(F)cc1)Cc1c[nH]c2ccccc12 | -8.7 | 16.9 | 7.5 | 0.4 | 3.0 | . | . | . | .
CCOC(=O)CCCNC(=O)COC(=O)c1cccc(F)c1 | -15.9 | -27.5 | 6.3 | -0.5 | 0.0 | . | . | . | .
CCC(=O)N1CCc2cc(S(=O)(=O)N(CC)c3cccc(C)c3)ccc21 | -19.3 | 16.6 | 9.4 | 3.5 | 3.5 | . | . | . | .
O=C(c1cc(-c2ccncc2)nc2ccccc12)N1CCN(S(=O)(=O)/C=C/c2ccccc2)CC1 | -21.1 | 69.6* | 21.3 | -1.8 | -1.2 | 28.8* | 45.4 | 8.8 | 7.5
COc1ccccc1NS(=O)(=O)c1cccc(C(=O)N/N=C/c2ccc3c(c2)OCCO3)c1 | -6.8 | 55.6* | 15.1 | 4.0 | 1.1 | 31.7* | 45.4 | 10.0 | 9.1
CCOC(=O)C1=C(CC)Nc2ccccc2N=C1NC(=O)c1oc2ccccc2c1C | -9.8 | 73.9* | 4.3 | -0.5 | 1.4 | 27.1* | 52.9* | 5.2 | 2.1
CCCCCCn1nc(C(=O)OCC(=O)c2c(N)n(C)c(=O)n(C)c2=O)c2ccccc2c1=O | -8.5 | 78.5* | 5.6 | 2.1 | 2.4 | 35.9* | 53.2* | 9.2 | 8.0
CCOC(=O)C1CCN(c2c(C(=O)c3ccccc3)cnc3ccc(CC)cc23)CC1 | -4.3 | -20.4 | 3.2 | -2.3 | 0.5 | . | . | . | .
COCCNC(=O)c1ccc(NC(=O)C2(c3ccccc3)CCCC2)cc1 | 1.5 | 11.0 | 3.6 | 1.6 | 2.9 | . | . | . | .
Cc1ccccc1OCC(=O)NNC(=O)C1CCN(c2ncnc3sc(C)c(C)c23)CC1 | -14.0 | 69.9* | 24.5 | -1.0 | 3.5 | 38.8* | 56.5* | 13.5* | 29.9
COc1ccc(N=Nc2ccc(O)c3ncccc23)cc1 | -15.4 | 46.5 | 10.0 | 1.4 | -0.1 | . | . | . | .
O=C1N[C@@H](c2ccccc2)COC(=O)[C@H](Cc2ccc(F)cc2)CC/C=C/C[C@H]1CC(=O)N(CCO)Cc1ccccc1 | -8.3 | 60.6* | 15.3 | 1.0 | 0.5 | 32.2* | 47.4 | 13.4* | 12.8
CCOC(=O)/C(C#N)=C(C)/C=C1\Sc2ccccc2N1CC | -8.2 | 56.3* | 1.8 | -0.7 | 3.0 | 22.1* | 23.6 | 17.7* | 16.4
COc1cc(/C=C/C(=O)Nc2ccc(S(=O)(=O)Nc3onc(C)c3C)cc2)cc(OC)c1OC | . | -12.1 | 1.2 | . | . | . | . | . | .
SMILES | OXTR potentiate | TAAR1 antag | TAAR1 agonist | OXTR agonist | V1aR counter | nonsel antag count | TAAR1 antag conf | Ga16 ag counter | TAAR1 ag counter
Cn1c(SCCN2CCCC2)nnc1C1CCN(S(=O)(=O)c2ccc(F)cc2)CC1 | 1.1 | -10.0 | 0.9 | 0.8 | 0.7 | . | . | . | .
CC1(C)O[C@@H]2[C@H](O1)[C@@H](CO)O[C@H]2n1cnc2c(=O)[nH]cnc21 | -5.0 | -10.5 | 12.7 | 1.3 | 0.6 | . | . | . | .
Cn1ncc2c(NCCO)nc(Cl)nc21 | . | 2.1 | 1.7 | . | . | . | . | . | .
CCN(CC(=O)Nc1c(F)cccc1F)C(=O)c1cc(-c2cccs2)nn1-c1ccccc1 | -4.1 | 72.2* | 9.2 | -1.9 | -0.4 | 26.7* | 44.4 | 10.0 | 9.4
O=C(CNCc1ccc(Cl)cc1)Nc1ccc(C(=O)N2CCCCC2)cc1 | -1.8 | -10.9 | 7.7 | 4.8 | 5.1 | . | . | . | .
COc1ccc(S(=O)(=O)N(C)CC(=O)NCc2ccccc2)cc1OC | 3.3 | 91.5* | -4.3 | -1.3 | 0.7 | -0.5 | -4.2 | -0.2 | 0.3
COc1cc(NC(=O)C2CC(c3c(F)cccc3Cl)=NO2)cc(OC)c1OC (centres undefined) | -16.3 | 61.9* | 16.6 | 9.3 | 8.7 | 35.0* | 35.2 | 12.8* | 11.3
COc1cc(NC(=O)c2ccc(-c3cccc([N+](=O)[O-])c3)o2)ccc1NC(=O)C(C)C | -10.3 | 63.0* | 7.5 | 0.9 | 0.1 | 30.9* | 45.1 | 6.3 | 3.6
O=C(Nc1cccc(-c2cnc3ccccc3n2)c1)c1cccc(NC(=O)c2ccco2)c1 | -2.4 | 74.3* | 19.3 | 1.6 | 5.3 | 39.1* | 63.4* | 12.1* | 9.7
COc1ccc(OC)c(NC(=O)N2CCCc3ccccc32)c1 | . | -10.7 | -3.2 | . | . | . | . | . | .
COc1ccccc1N(C)S(=O)(=O)c1ccc(C(=O)NCc2ccc3c(c2)OCO3)cc1 | -29.0 | 66.7* | 18.4 | 1.5 | 4.5 | 31.2* | 53.5* | 10.8 | 11.8
COc1ccccc1CNc1ncnc2nc[nH]c12 | -6.3 | 1.3 | 1.2 | 1.1 | 1.9 | . | . | . | .
